Shown is part of a subset that was picked to be rich in hits.
pCIP destab: lowers stability of the mouse p/CIP coactivator protein; F442A p/CIP-EGFP cells, EGFP fluorescence, 16 h; Q05BA5; 290,000 tested, 0.01% active; decrease of EGFP signal, % at 10 µM; AID 1984;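 active = EGFP signal decrease of at least 30% at 10 µM or well 3 SD below plate mean, unless failing retest; inactive = the rest, including hits failing retest or dose response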
B2AR ag: activates human beta-2 adrenergic receptor causing internalization. P07550. Am2.2-beta2AR cells, FAP receptor internalization, flow cytometry. response, % (concentration not given with the values). 340,000 tested, 0.43% active;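 active = response above a set limit, near 3 SD of response in nonfluorescent compounds, cut at about 42% in these data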
Dynein transport: dynein cargo transport inhibition; 220,000 tested, 0.47% active; z-score, hits read low; 3617.4 mouse cells, GR-EGFP nuclear translocation imaging; test concentration mostly 20 µM; stimulated with dexamethasone, 1 µM; stronger effect = lower value;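 active = plate z-score of nuclear minus cytoplasmic receptor signal below a set negative limit, without overly bright fluorescence or cell loss, cut at about -3.5 in these data, passing the limit was not always enough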;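 note: z-score of nuclear minus cytoplasmic ring GR-EGFP intensity difference per well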
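Buffer or medium: tet-free medium with charcoal-stripped serum / Also added: dexamethasone agonist, 1.0 µM final, for 30 min / Timing: induction 48 h, compound 1 h, agonist 30 min / Measured by: high-content fluorescence imaging after fixation / Read-out: nuclear-to-cytoplasmic GR-EGFP distribution per well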
UPR CHOP act: activators of apoptotic arm of unfolded protein response (CHOP); AID 449763; 330,000 tested, 0.34% active; activation, % at 10 µM; CHO-CHOP luciferase reporter, UPR activation, luminescence; percent of tunicamycin response over DMSO baseline;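 active = at 10 µM dose, activation of 40% or more, normalized to positive control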
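measured by = luciferase luminescence | assay system = CHO-CHOP cells, stable luciferase reporter of PERK-eIF2a-CHOP signalling | amount = 500 reporter cells seeded per well | timing = 6 h compound exposure at 37 °C after overnight seeding | controls = positive tunicamycin 10 µg/mL, negative DMSO alone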
UPR XBP1 act: activators of adaptive arm of unfolded protein response (XBP1); 330,000 tested, 0.33% active; activation, % at 20 µM; CHO-XBP1 luciferase reporter, IRE1-XBP1 UPR activation, luminescence; percent of tunicamycin response, DMSO as zero;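 active = versus positive control, 20 µM dose yields 30% or more activation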
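Signal: luciferase luminescence; Assay system: CHO-XBP1 luciferase reporter cells; Amount: one thousand reporter cells per well; Dosing: 20 µM single concentration, DMSO 1%; Benchmarks: high control tunicamycin 10 µg/mL final, low control DMSO vehicle only; Schedule: 6 h compound exposure at 37 °C, 5% CO2; Evaluation: percent activation relative to tunicamycin reference.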
CHOP inhibitor: CHOP inhibition in unfolded protein response; CHO-K1 CHOP-promoter luciferase, tunicamycin-induced, 15-18 h; inhibition, % at 10 µM; AID 2732; 220,000 tested, 3.8% active;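 active = compounds that reduced the stress-induced luciferase reporter signal by more than about 70% of percent inhibition, limit read from the data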
CHOP UPR conf: apoptotic UPR (CHOP) activation, confirmed; CHO-CHOP cells, CHOP-luciferase reporter luminescence; percent of tunicamycin response, DMSO as zero; shares compounds with UPR CHOP act; 1,000 tested, 64% active; AID 463112; activation, % at 10 µM; in the data active = activation above about 33%
XBP1 UPR conf: confirmation of adaptive unfolded protein response (XBP1) activators; shares compounds with UPR XBP1 act; CHO-XBP1 IRE1-XBP1 luciferase reporter, luminescence; activation, % at 20 µM; 1,000 tested, 63% active;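 active = reporter signal at least 30% of the positive control's activation in two or more of four replicate wells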
Numbers stand for hits; n = inactive; x = no result shown.

SMILES	pCIP destab	B2AR ag	Dynein transport	UPR CHOP act	UPR XBP1 act	CHOP inhibitor	CHOP UPR conf	XBP1 UPR conf
N#Cc1c2ccc(O)cc2n2ccccc12	n	n	n	n	n	n	x	x
CCOC(=O)c1ccc(CNC(=O)c2n[nH]c(=O)c3ccccc23)o1	n	n	n	n	n	n	x	x
CCOC(=O)c1sc(NC(=S)NC(=O)c2ccccc2)c(C(=O)OCC)c1C	n	n	n	51	51	77	98	114
Cc1ccc2nc(Nc3ccccc3)c(/C=N/O)c(=O)n2c1	n	n	n	n	n	n	x	x
OC(c1ccccc1)c1cccnc1 (stereo unspecified)	n	n	n	n	n	n	x	x
Cc1nn(-c2ccccc2)c(C)c1/C=N/NC(=O)CSc1nc2ccccc2c(=O)n1-c1ccc(Br)cc1	n	n	n	252	69	85	60	111
CC(=O)Nc1ccc(NC(=O)Cn2cc3c(n2)CCC(C)C3)cc1 (stereo unspecified)	n	x	n	x	x	n	x	x
O=C1CN(S(=O)(=O)c2cccc(C(=O)O)c2)c2ccccc2N1	n	n	x	n	n	x	x	x
CCOc1cc(/C=C2/NC(=S)NC2=O)ccc1OCc1ccc([N+](=O)[O-])cc1	n	n	n	165	127	n	n	39
O=C(N/N=C/c1ccc(O)c(O)c1)c1ccc(CSc2cccc3cccnc23)cc1	n	n	n	106	51	n	n	54
Oc1ccc(Cl)cc1-c1cc(-c2ccccc2Cl)[nH]n1	n	n	n	n	n	n	x	x
Cc1ccc2sc(-c3ccc(NC(=O)c4cc(-n5cnnc5)ccc4Cl)cc3)nc2c1	n	n	n	85	69	n	n	n
COCc1cc(C)nc(OCC(=O)N/N=C/c2ccc(-c3cc([N+](=O)[O-])ccc3Cl)o2)c1C#N	n	n	n	53	342	92	70	277
COc1cc(C(=O)Oc2ccc3c(c2)OCC3=O)cc(OC)c1OC	n	n	n	46	43	n	n	n
COc1ccc(CNC(=O)CSc2nc(-c3ccccc3)cc(-c3cccs3)c2C#N)cc1	n	n	n	45	33	n	n	n
CC(=O)Nc1nc(-c2ccc([N+](=O)[O-])cc2)cs1	n	n	n	n	n	n	x	x
COc1ccc(CC(=O)Nc2ccc(-c3noc(-c4ccc(Cl)cc4)n3)cc2)cc1	n	n	n	79	76	n	n	n
COc1cc(C(=O)Nc2nc(-c3ccc(Cl)cc3)c(C)s2)ccc1OCC(=O)Nc1ccc(F)cc1	n	n	n	127	99	77	71	109
CC1CCCCC1N1CN=C(Nc2nc3ccccc3s2)NC1 (stereo unspecified)	n	n	n	46	90	n	86	99
CC(=O)N=c1scc(-c2ccccc2)n1-c1cccc(O)c1	n	n	x	n	n	x	x	x
COc1cc(C)ccc1OCc1cc(C(=O)N(C)CCCN2CCOCC2)no1	n	n	x	n	n	x	x	x
COc1ccccc1N(CC(=O)NCCSCc1ccc(C)cc1)S(=O)(=O)c1ccccc1	n	n	x	n	n	x	x	x
CC1=C(/C=C/C(C)=C/C=C/C(C)=C/C(=O)Nc2ccc(O)cc2)C(C)(C)CCC1	x	n	x	93	54	n	131	55
C=CCn1ccc(O)c(Cc2ccc(Cl)cc2)c1=O	n	n	x	n	n	x	x	x
Cc1ccc2nc(-c3ccc(NC(=S)NC4CC(C)(C)NC(C)(C)C4)cc3)sc2c1	n	n	n	60	49	n	63	61
SMILES	pCIP destab	B2AR ag	Dynein transport	UPR CHOP act	UPR XBP1 act	CHOP inhibitor	CHOP UPR conf	XBP1 UPR conf
Cc1nn(Cc2c(Cl)cccc2Cl)c(C)c1NC(=O)c1sc2ccccc2c1Cl	n	n	n	49	65	n	40	67
Cc1[nH]c2ccccc2c1CN1CCC(Cc2ccccc2)CC1	n	n	n	46	33	n	47	n
Cc1ccc(-c2nc(N/N=C/c3cccc([N+](=O)[O-])c3)c3ccccc3n2)cc1	n	n	n	165	194	81	89	223
Cc1noc(C)c1S(=O)(=O)N(C)C[C@H]1Oc2ccc(NC(=O)Cn3cnnn3)cc2C(=O)N([C@H](C)CO)C[C@@H]1C	x	n	x	n	n	x	x	x
CCc1nnc(NC(=O)c2sc3nc4c(cc3c2N)CCCCC4)s1	n	n	n	n	n	n	x	x
CC(C)/C(C=O)=C(/NC1CCCCC1)c1ccccc1	x	n	x	n	n	x	x	x
O=c1c2ccccc2cnn1Cc1ccc(Cl)c(Cl)c1	n	n	x	n	n	x	x	x
COc1cc(NC(=O)c2ccc(C)cc2C)ccc1NC(=O)c1cc2ccccc2o1	n	n	x	56	148	x	n	72
O=C1C(Nc2ccccc2)=C(N2CCCCC2)C(=O)c2ccccc21	n	n	n	n	n	n	x	x
CC(NCC(O)COc1ccc(Br)cc1)c1ccccc1 (stereo unspecified)	n	n	x	n	n	x	x	x
CN(C(=O)c1ccccc1C(=O)OCC(=O)c1ccc(Br)cc1)c1ccccc1	x	n	x	n	n	x	x	x
CCc1ccc(-c2nc(NC(=O)c3ccc(OCC(=O)Nc4ccc(F)cc4)c(OC)c3)sc2C)cc1	n	n	n	n	n	n	x	x
COc1ccc(NS(=O)(=O)c2ccc(O)c(NC(=O)c3ccc(S(=O)(=O)N4CCCCCC4)cc3)c2)cc1	n	n	n	n	n	n	x	x
Cc1ccc2nc3c(cc2c1)CN(Cc1ccco1)C(=NCC1CCCO1)S3 (stereo unspecified)	n	n	n	n	n	n	x	x
O=[N+]([O-])c1ccc(-c2cnc(SCc3ccccc3Cl)[nH]2)cc1	n	n	n	n	n	n	x	x
Clc1ccc(-c2ccc(/C=N/Nc3nncc(-c4ccccc4)n3)o2)cc1	n	n	n	42	76	n	44	145
CNC(=O)[C@H]1O[C@@H](n2cnc3c(N)ncnc32)C(O)[C@H]1O (stereo partly specified)	x	x	x	x	x	n	x	x
COc1cc(/C=C(/C#N)c2nc3ccccc3[nH]2)ccc1OCC(=O)Nc1ccccc1C	n	n	n	299	116	n	38	79

Screens (PubChem)
